Screening results deposited in PubChem by Johns Hopkins Ion Channel Center.
An excerpt weighted towards active compounds, which were near 3.5% of everything screened.
MrgX1 agonist = agonists of human MrgX1 receptor, primary screen, HEK293 cells, Fluo-4 calcium flux. Mas-related G-protein coupled receptor member X1 (Homo sapiens), Q96LB2. Fluo-4 calcium fluorescence, agonist mode; active compounds read high. B-score at 10 µM. 310,000 tested, 0.44% active. AID 588627, 2011;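 active = calcium response B-score plate-corrected fluorescence ratio at least 3 library SD, with starting fluorescence B-score inside 5 SD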
Target sequence (Q96LB2 whole entry, looked up): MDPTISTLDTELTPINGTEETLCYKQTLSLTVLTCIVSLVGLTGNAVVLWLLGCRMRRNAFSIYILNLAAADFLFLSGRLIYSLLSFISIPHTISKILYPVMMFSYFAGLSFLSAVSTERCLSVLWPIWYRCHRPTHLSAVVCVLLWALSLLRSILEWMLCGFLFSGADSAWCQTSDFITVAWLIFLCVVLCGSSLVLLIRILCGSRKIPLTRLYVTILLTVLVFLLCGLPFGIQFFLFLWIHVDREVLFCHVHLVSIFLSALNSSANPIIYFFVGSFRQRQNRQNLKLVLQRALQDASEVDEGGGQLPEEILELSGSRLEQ
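System – MrgX1-expressing HEK293 cells · Incubation – cells plated overnight, dye loaded 0.5 h 37 °C, 0.5 h room temperature · Technique – kinetic Fluo-4 NW fluorescence of intracellular calcium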
MrgX1 PAM = positive allosteric modulators of MrgX1, primary screen, HEK293 cells, Fluo-4 calcium flux. Mas-related G-protein coupled receptor member X1 (Homo sapiens), Q96LB2. 310,000 tested, 0.63% active. B-score at 10 µM. FDSS; active compounds read high;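 active = plate-corrected calcium response at least 3 library SD above typical, normal starting fluorescence, not activating the receptor alone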;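 also: compound read alongside a low EC10 to EC30 dose of BAM8-22 agonist; peak minus trough fluorescence over baseline measured at the second addition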
RGS4 block = RGS4 inhibitors, primary screen, cell-based, HEK293 M3R inducible RGS4, calcium flux; AID 463165, 2010; 310,000 tested, 0.45% active; Regulator of G-protein signaling 4 (Homo sapiens), P49798; B-score at 10 µM; Fluo-4 calcium flux; active compounds read high; triggered by carbachol at its EC20;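 active = B-score, a plate-corrected calcium signal, over three deviations above library mean, with baseline fluorescence within five deviations of library mean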;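 also: RGS4 expression induced by doxycycline in cells with stable M3 receptor; B-score is computed from the integrated fluorescence ratio over baseline after carbachol; higher B-score means a larger calcium signal and so more RGS4 inhibition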
Target sequence (P49798 whole entry, looked up): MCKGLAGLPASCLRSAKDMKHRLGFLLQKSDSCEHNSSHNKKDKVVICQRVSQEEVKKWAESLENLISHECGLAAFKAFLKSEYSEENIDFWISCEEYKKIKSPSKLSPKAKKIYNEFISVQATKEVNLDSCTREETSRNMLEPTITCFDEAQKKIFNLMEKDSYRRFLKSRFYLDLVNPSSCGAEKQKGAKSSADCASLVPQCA
MrgX1 antagonist = antagonists of human MrgX1 receptor, primary screen, HEK293 cells, Fluo-4 calcium flux. 310,000 tested, 1.3% active. B-score at 10 µM. AID 588676, 2011. BAM8-22 antagonism; active compounds read low;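 active = calcium-response B-score plate-corrected more than 3 library SD below zero, starting fluorescence within 5 deviations, no agonist response on first addition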;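 also: peak minus trough fluorescence over baseline after final BAM8-22 challenge near maximal dose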
RGS4 act = RGS4 potentiators or activators, primary screen, cell-based, HEK293 M3R inducible RGS4, calcium flux | 310,000 tested, 0.92% active | B-score at 10 µM | carbachol calcium flux Fluo4; active compounds read low;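 active = B-score of the integrated calcium signal more than 4 SD below the library mean, with starting fluorescence not abnormally high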;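 also: negative B-score means reduced calcium response which marks RGS4 activation or potentiation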
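Test system: HEK293 cells with stable M3R and inducible RGS4; also added: carbachol at ECmax as muscarinic agonist stimulus; schedule: dye loading 30 min 37 °C, buffer rest 30 min RT; technique: kinetic calcium fluorescence imaging with Fluo4-AM dye, 2 µM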
RGS4 inh valid = enhanced carbachol calcium response, M3R/RGS4 cells, RGS4 inhibitor project, cell-based, validation screen, HEK293 M3R/RGS4, calcium flux; shares compounds with RGS4 block; carbachol calcium Fluo-4 fluorescence; carbachol added at its EC20; 0 = buffer wells, 100 = carbachol control; calcium response, % at 10 µM; 1,700 tested, 65% active; AID 492999, 2010;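 active = duplicate-averaged calcium response above the buffer-only control mean plus 5 SD of those controls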;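 also: integrated fluorescence ratio F max minus min over baseline F0; higher response in RGS4-induced cells means RGS4 inhibition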
RGS4 uninduced = carbachol calcium response in non-induced M3R cells, confirmation, counter-screen for RGS4 inhibitor project, cell-based, HEK293 M3R; 1,900 tested, 20% active; shares compounds with RGS4 block; activity (percent), % at 10 µM; AID 493000, 2010; carbachol calcium Fluo-4; submaximal (EC20) carbachol stimulus; buffer wells 0%, carbachol control wells 100%; call rule not given here;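 also: RGS4 induction absent so cells express M3R without RGS4; higher means more calcium signal and flags a non-specific hit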
RGS4 inh ctr2 = second RGS4 inhibitor counter-screen in uninduced cells lacking carbachol. shares compounds with RGS4 block. HEK293 M3R/RGS4 non-induced, Fluo-4 calcium, no carbachol; normalised: buffer wells 0%, carbachol wells 100%. calcium response (agonist-mode artifact), % at 10 µM. 1,900 tested, 22% active. AID 493001;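 active = duplicate-averaged calcium rise in uninduced cells above buffer wells' mean plus 5 SD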
Numbers without * were called inactive.

Results for O=C1C(Cl)=C(N2CCC(C(=O)O)CC2)C(=O)c2ccccc21 ?
MrgX1 agonist: inactive; MrgX1 PAM: 15*; RGS4 block: 8.8*; MrgX1 antagonist: inactive; RGS4 act: inactive; RGS4 inh valid: 39%*; RGS4 uninduced: inactive; RGS4 inh ctr2: inactive

How did O=C(OCCN(C1=NS(=O)(=O)c2ccccc21)c1ccccc1Cl)c1ccc(Cl)cc1 do in these assays?
MrgX1 agonist: inactive; MrgX1 PAM: inactive; RGS4 block: inactive; MrgX1 antagonist: inactive; RGS4 act: inactive

What do the screens show for `CCOc1c(Cl)cc(CNc2ccc(N3CCCC3)cc2)cc1OC`?
RGS4 block: 5.7*; RGS4 act: inactive; RGS4 inh valid: 18%*; RGS4 uninduced: inactive; RGS4 inh ctr2: inactive

How did O=C(O)CSc1nc(-c2ccccc2)nc2c1oc1ccccc12 do in these assays?
MrgX1 agonist: inactive; MrgX1 PAM: inactive; RGS4 block: inactive; MrgX1 antagonist: inactive; RGS4 act: inactive; RGS4 inh valid: inactive; RGS4 uninduced: inactive; RGS4 inh ctr2: inactive

How did COC(=O)c1sc(NC(=O)CSc2nc3cccnc3n2C)nc1C do in these assays?
MrgX1 agonist: inactive; MrgX1 PAM: inactive; RGS4 block: inactive; MrgX1 antagonist: inactive; RGS4 act: inactive

Results for CC(C)(O)C#Cc1ccc(C(=O)N2CCC(C(N)=O)(N3CCCCC3)CC2)o1 ?
RGS4 block: inactive; RGS4 act: inactive

What do the screens show for `Cc1nn(C)c(C(=O)NNC(=S)NC2CCCCC2)c1Br`?
MrgX1 agonist: inactive; MrgX1 PAM: inactive; RGS4 block: 8.5*; MrgX1 antagonist: inactive; RGS4 act: inactive; RGS4 inh valid: 23%*; RGS4 uninduced: 32%*; RGS4 inh ctr2: inactive

Results for O=S(=O)(c1ccc(NCc2ccccc2)cc1)N1CCOCC1 ?
MrgX1 agonist: inactive; MrgX1 PAM: inactive; RGS4 block: inactive; MrgX1 antagonist: inactive; RGS4 act: inactive

How did COc1ccc(C2C(C(C)=O)=C(O)C(=O)N2c2ccccn2)cc1 (centres undefined) do in these assays?
MrgX1 agonist: inactive; MrgX1 PAM: inactive; RGS4 block: inactive; MrgX1 antagonist: inactive; RGS4 act: inactive

How did Cc1ccc(NC(=O)NC(=O)CSc2nnc(-c3ccc(Cl)cc3Cl)n2N)c(C)c1 do in these assays?
MrgX1 agonist: inactive; MrgX1 PAM: inactive; RGS4 block: 5.2*; MrgX1 antagonist: inactive; RGS4 act: inactive; RGS4 inh valid: inactive; RGS4 uninduced: inactive; RGS4 inh ctr2: inactive

Results for Cc1cc2cc(C)c(NCCNC(=O)c3cccc(F)c3)nc2cc1C ?
MrgX1 agonist: inactive; MrgX1 PAM: inactive; RGS4 block: 5.3*; MrgX1 antagonist: inactive; RGS4 act: inactive; RGS4 inh valid: inactive; RGS4 uninduced: inactive; RGS4 inh ctr2: inactive

What do the screens show for `Cc1ccccc1OCC(=O)NCCCNC(=O)c1ccncc1`?
MrgX1 agonist: inactive; MrgX1 PAM: inactive; RGS4 block: inactive; MrgX1 antagonist: inactive; RGS4 act: inactive

What do the screens show for `N#Cc1c(N)nc(SCc2ccccn2)c(C#N)c1-c1cccs1`?
MrgX1 agonist: inactive; MrgX1 PAM: inactive; RGS4 block: 4.7*; MrgX1 antagonist: inactive; RGS4 act: inactive; RGS4 inh valid: 9.0%*; RGS4 uninduced: 42%*; RGS4 inh ctr2: inactive

What do the screens show for `O=C(NC(C(=O)N/N=C/c1cccc2ccccc12)c1n[nH]c(=O)c2ccccc12)c1ccccc1` (centres undefined)?
MrgX1 agonist: inactive; MrgX1 PAM: inactive; RGS4 block: 14*; MrgX1 antagonist: inactive; RGS4 act: inactive; RGS4 inh valid: 24%*; RGS4 uninduced: 30%*; RGS4 inh ctr2: inactive

Results for O=C1/C(=C/c2ccc([N+](=O)[O-])cc2)C=C(c2ccccc2)N1c1ccc(O)cc1 ?
MrgX1 agonist: inactive; MrgX1 PAM: inactive; RGS4 block: 5.1*; MrgX1 antagonist: inactive; RGS4 act: inactive; RGS4 inh valid: 9.0%*; RGS4 uninduced: inactive; RGS4 inh ctr2: inactive

Results for Cc1cc2cc(C)c(NCCNC(=O)c3ccccc3)nc2cc1C ?
MrgX1 agonist: inactive; MrgX1 PAM: inactive; RGS4 block: inactive; MrgX1 antagonist: inactive; RGS4 act: inactive; RGS4 inh valid: inactive; RGS4 uninduced: inactive; RGS4 inh ctr2: inactive

What do the screens show for `CCCn1cc(CN2CCC(n3nccc3NC(=O)c3ccccc3)CC2)c(C)n1`?
MrgX1 agonist: inactive; MrgX1 PAM: inactive; RGS4 block: inactive; MrgX1 antagonist: inactive; RGS4 act: inactive

What do the screens show for `CC(C)=CCc1c(O)cc2c(=O)c3ccc(O)cc3oc2c1O`?
MrgX1 agonist: inactive; MrgX1 PAM: inactive; RGS4 block: 11*; MrgX1 antagonist: inactive; RGS4 act: inactive; RGS4 inh valid: 9.0%*; RGS4 uninduced: inactive; RGS4 inh ctr2: inactive

How did COc1ccc(CC(=O)Nc2ccccc2N2CCOCC2)cc1OC do in these assays?
MrgX1 agonist: inactive; MrgX1 PAM: inactive; RGS4 block: inactive; MrgX1 antagonist: inactive; RGS4 act: inactive

What do the screens show for `Oc1ccc(N=C/C=C/c2cccc(Br)c2)cc1-c1nc2ccccc2s1`?
MrgX1 agonist: inactive; MrgX1 PAM: inactive; RGS4 block: 8.6*; MrgX1 antagonist: inactive; RGS4 act: inactive; RGS4 inh valid: inactive; RGS4 uninduced: inactive; RGS4 inh ctr2: inactive
